The source of these data is ChEMBL document CHEMBL3227946, “Antianaphylactic agents. 1. 2-(Acylamino)oxazoles” (1979).

Test [1] is described as follows: Antianaphylactic activity in ovalbumin sensitized albino guinea pig chopped lung assessed as inhibition of antigen-induced slow-reacting substance of anaphylaxis release at 10 ug/mL after 15 mins relative to control. The class given is functional, Cavia porcellus. In a few lines: (§1)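 Lungs were perfused with Tyrode's, chopped into 0.5-mm cubes and split into 100-mg aliquots. Aliquots were challenged with antigen ± compound and rocked at 37 °C for 15 min. Unchallenged controls gave spontaneous release. Supernatant histamine or SRS-A was bioassayed on guinea pig ileum against standards. Values are % inhibition, mean of four samples.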

The nature of test [2]: Antianaphylactic activity in human chopped lung treated with atopic serum isolated from patients allergic to cocksfoot pollen assessed as inhibition of antigen-induced slow-reacting substance of anaphylaxis release at 10 ug/mL after 15 mins relative to control. It counts as functional. As to conditions: 0.25 h. An outline of the steps:
(§2)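 Surgical human lung (bronchial carcinoma resections) was washed in Hank's, chopped into 0.5-mm cubes and incubated for 18 h at 18 °C with atopic serum from cocksfoot pollen-allergic patients. Tissue was washed, equilibrated in Tyrode's at 37 °C and challenged with saline pollen extract ± compound for 15 min. Histamine or SRS-A in the supernatant was bioassayed on guinea pig ileum. Values are % inhibition, mean of four samples.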

The test system of test [3] is Cavia porcellus. As to the kind of experiment: Antianaphylactic activity in ovalbumin/ovalbumin aerosol sensitized guinea pig bronchospasm model assessed as ratio of mean collapse time after pretreatment with compound in presence of mepyramine to mean collapse time of control animal at 2 x 100 mg/kg, po compound administered prior to antigen challenge by Herxheimer test. The class given is functional. In a few lines:
(§3)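 Ovalbumin-sensitized male guinea pigs were exposed in a chamber to ovalbumin aerosol (1% w/v) until a convulsive cough; that time is the collapse time. Compound was given orally either 2 h before challenge or in two doses at 0.5 and 3 h before. Where used, mepyramine was given at 0.5 mg/kg sc 0.5 h before. Ratio is mean collapse time of treated animals over that of controls.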

The test system of test [4] is Cavia porcellus. Description: Antianaphylactic activity in ovalbumin/ovalbumin aerosol sensitized guinea pig bronchospasm model assessed as ratio of mean collapse time after pretreatment with compound to mean collapse time of control animal at 2 x 100 mg/kg, po compound administered prior to antigen challenge by Herxheimer test. It counts as functional. An outline of the steps: as §3

A short description of test [5]: Antianaphylactic activity in human chopped lung treated with atopic serum isolated from patients allergic to cocksfoot pollen assessed as inhibition of antigen-induced histamine release at 10 ug/mL after 15 mins relative to control. It counts as functional. As to conditions: 0.25 h. An outline of the steps: as §2
A further test has as its system Rattus norvegicus. As to the kind of experiment: Antianaphylactic activity in antiovalbumin IgE serum-treated Wistar rat at 2 x 100 mg/kg, po administered 2.5 hrs prior to ovalbumin challenge measured after 45 mins by passive cutaneous anaphylaxis test. As to conditions: in the assay text read “2 hrs and again 30 mins prior to” for “2.5 hrs prior to”. It counts as functional, organism-based. More on the design: dose 100 mg/kg. An outline of the steps: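 Female Wistar rats, shaved and lightly anaesthetized, received an intradermal abdominal injection of diluted rat antiovalbumin IgE serum. After 24 h they were challenged iv with ovalbumin mixed with dye. Compound was given at 2 h and again at 30 min before challenge. Rats were killed 45 min after challenge and the blue area on the inner skin surface was measured.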

A short description of test [6]: Antianaphylactic activity in ovalbumin sensitized albino guinea pig chopped lung assessed as inhibition of antigen-induced histamine release at 10 ug/mL after 15 mins relative to control. It counts as functional, Cavia porcellus. An outline of the steps:
as §1

The test system of test [7] is Cavia porcellus. Description: Antianaphylactic activity in ovalbumin/ovalbumin aerosol sensitized guinea pig bronchospasm model assessed as ratio of mean collapse time after pretreatment with compound in presence of mepyramine to mean collapse time of control animal at 1 x 2 mg/kg, po compound administered prior to antigen challenge by Herxheimer test. It counts as functional. In a few lines: as §3

Test [8] has as its system Cavia porcellus. Description: Antianaphylactic activity in ovalbumin/ovalbumin aerosol sensitized guinea pig bronchospasm model assessed as ratio of mean collapse time after pretreatment with compound to mean collapse time of control animal at 1 x 2 mg/kg, po compound administered prior to antigen challenge by Herxheimer test. It counts as functional. In a few lines: as §3

The subject of test [9] is Cavia porcellus. Description: Antianaphylactic activity in ovalbumin/ovalbumin aerosol sensitized guinea pig bronchospasm model assessed as ratio of mean collapse time after pretreatment with compound to mean collapse time of control animal at 0.5 mg/kg, sc by Herxheimer test. It counts as functional. Conditions: route subcutaneous. An outline of the steps: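 Ovalbumin-sensitized male guinea pigs were given mepyramine at 0.5 mg/kg sc 0.5 h before exposure to ovalbumin aerosol (1% w/v) in a chamber. Collapse time is the time to a convulsive cough. Ratio is mean collapse time of mepyramine-treated animals over that of controls.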

The source made the active and inactive calls. The rule behind the calls is not given here.

One may read the inhibition as the drop in the measured response relative to a control, in per cent. Regarding `CCCCN(C(=O)C1CC1)c1nc(C)co1`, the “inhibition (INH)” value in [1] is recorded as 46%; in [6], 22%. Moreover, the results for the inhibition at 10 µg/mL in test [2] and in test [5] were 72% and 0%, respectively. The Ratio was 13.9 with Cavia porcellus [3] and 12.2 in the test with Cavia porcellus [4]. Further, in the test on Rattus norvegicus, the result was inactive.
As to `CCCCN(C(=O)C(C)C)c1nc(C)co1` [ISAMOXOLE], the entries for the “inhibition (INH)” value in [1] and in test [6] were 54% and 38%, respectively. Also, the inhibition at 10 µg/mL in test [2] was 93%; in [5], 23%. The Ratio with Cavia porcellus [3] came out at 5.9; in the test on Cavia porcellus [4], 4.6. In addition, the result with Rattus norvegicus was inactive.
As to `CN1CCC(=C2c3ccccc3CC(=O)c3sccc32)CC1` [KETOTIFEN], the inhibition at 10 µg/mL in [2] was determined as 100%; in test [5], 23%. The Ratio in the test with Cavia porcellus [7] was 7.2; with Cavia porcellus [8], 4.2.
Consider `CCCCN(C(=O)CCC)c1nc(C)co1`, for which the “inhibition (INH)” value in test [1] amounted to 52%; in [6] it was 33%. Further, the figures for the inhibition at 10 µg/mL in test [2] and in test [5] were 88% and 14%, respectively. For the same compound, the results for the Ratio in the test on Cavia porcellus [3] and in the test on Cavia porcellus [4] were 6.4 and 4.3, respectively. In addition, the outcome with Rattus norvegicus was inactive.
As to `COc1ccc(CN(CCN(C)C)c2ccccn2)cc1` [PYRILAMINE], the Ratio with Cavia porcellus [9] was determined as 3.7.
On to `CCCCC(=O)N(CCC)c1nc(C)co1`, for which the “inhibition (INH)” value was determined as 55% in test [1] and 48% in test [6]. Moreover, the figures for the inhibition at 10 µg/mL in test [2] and in [5] were 38% and 0%, respectively. Also, the Ratio in the test on Cavia porcellus [3] worked out at 5.8; with Cavia porcellus [4], 0.8. For the same compound, in the test on Rattus norvegicus, the result was inactive.
Consider `CCCCCC(=O)N(CCC)c1nc(C)co1`, for which the “inhibition (INH)” value in test [1] was determined as 47%; in [6], 44%. Moreover, the inhibition at 10 µg/mL stood at 47% in test [2] and 44% in test [5]. Also, the figures for the Ratio with Cavia porcellus [3] and in the test with Cavia porcellus [4] were 4.7 and 1.4, respectively. In addition, in the test on Rattus norvegicus, the outcome was inactive.
In the case of `CCCCN(C(=O)C(C)(C)C)c1nc(C)co1`, the “inhibition (INH)” value was 23% in [1] and 0% in test [6]. Moreover, the figures for the inhibition at 10 µg/mL in test [2] and in test [5] were 23% and 37%, respectively. In addition, the Ratio in the test on Cavia porcellus [3] was found to be 7.7; in the test with Cavia porcellus [4] it was 4.4. Besides, the result in the test on Rattus norvegicus was inactive.
As to `CCCCN(C(=O)C1CCC1)c1nc(C)co1`, the “inhibition (INH)” value was 74% in test [1] and 34% in test [6]. The inhibition at 10 µg/mL stood at 55% in test [2] and 0% in [5]. The Ratio in the test with Cavia porcellus [3] is on record as 7.4; in the test on Cavia porcellus [4] it was 1.5. Also, the outcome in the test on Rattus norvegicus was inactive.
